# Results collected from several papers.
# Each line is one published result; the experiments were not run side by side.
# Target: MAP/microtubule affinity-regulating kinase 3 (MARK3, Homo sapiens, UniProt P27448)
Compound,assay,conditions,remaining binding [%]
CNC(=O)[C@@H]1CC[C@@H](n2c(-c3ccc4cnccc4c3)nc3ccc(C(=O)NCc4cccc(C(N)=O)c4)cc32)C1,"binding, competition with immobilised ligand",1 µM,59
COc1ncc2cc3ccccc3nc2c1C#N,"cell-free assay, competition with immobilised ligand",5 µM,100
Cc1cnn2ncc(-c3ccnc(N(C)C)n3)c2c1,binding,1 µM,82
O=C(c1ccc(Nc2ncc(Cl)c(-c3cc4ccccc4s3)n2)cc1)N1CCC(N2CCCC2)CC1,"binding, competition with immobilised ligand",1 µM,100
C=CC(=O)N1CCC(C(=O)NCC(=O)N2CCN(c3nc(-c4cnc(N)nc4C(F)F)nc(N4CCOCC4)n3)CC2)CC1,"binding, competition with immobilised ligand",1 µM,65
O=C(O)[C@H]1[C@H](Cn2nnc3ccccc3c2=O)CC[C@@H]1C(=O)c1ccc(OCCC2CCOCC2)cc1,"cell-free assay, competition with immobilised ligand",1 µM,100
c1cnn2ncc(-c3ccnc(N4CCC45COC5)n3)c2c1,binding,1 µM,100
CN(C)C(=O)Cn1cc(-c2nc([C@@](C)(c3ccc(-c4cnc(N)nc4)cc3)C3CC3)no2)cn1,"cell-free assay, competition with immobilised ligand",1 µM,99
CCN1CCN(Cc2ccc(C(=O)Nc3ccc(C)c(Oc4ccc5c(c4)CC(=O)N5)c3)cc2C(F)(F)F)CC1,"binding, competition with immobilised ligand",1 µM,100
CC(=O)Nc1c(C(C)=O)c(=O)n(C)c2nc(-c3ccc(Cl)cc3Cl)c(-c3ccc(Cl)cc3)cc12,"cell-free assay, competition with immobilised ligand",1 µM,100
C[C@@H]1CCN(c2nccc(-c3cnn4ncccc34)n2)C1,binding,1 µM,100
COc1cc(-c2cn(C3CCc4ccccc4N(CC(F)(F)F)C3=O)nn2)ccc1-n1ccc(C)n1 (stereo not shown),"cell-free assay, competition with immobilised ligand",1 µM,100
N[C@H]1CCN(c2nccc(-c3cnn4ncccc34)n2)C1,binding,1 µM,57
N#Cc1ccccc1CSc1nnc2c(n1)[nH]c1ccccc12,"binding, competition with immobilised ligand",10 µM,93
O=C(Nc1cccnn1)N1CCC(=Cc2cccc(Oc3ccc(C(F)(F)F)cn3)c2)CC1,"cell-free assay, competition with immobilised ligand",1 µM,89
O=C(NCCCN1CCOCC1)c1ccc(Nc2nccc(-c3cc4ccccc4s3)n2)cc1,"binding, competition with immobilised ligand",1 µM,100
